ChEMBL document CHEMBL3244361, “B/C-cis- and -trans-1,3,4,9,10,10a-Hexahydro-2H-10,4a-methanoiminoethanophenanthrene (homo- and homoisomorphinan) derivatives as analgesics” (J Med Chem, 1977)
The source made the active and inactive calls. The rule behind the calls is not given here.

Tests used:
[1] = test system: Mus musculus; assay: Analgesic activity in sc dosed mouse by hot plate assay; type: functional
[2] = test system: Rhesus monkey; assay: Physical dependence capacity in rhesus monkey assessed as suppression/precipitation of abstinence syndrome at 4 mg/kg; conditions: in vivo
[3] = test system: Rhesus monkey; assay: Physical dependence capacity in rhesus monkey assessed as suppression/precipitation of abstinence syndrome at 0.4 to 6.4 mg/kg; type: organism-based, Macaca mulatta; set-up: dose 0.4-6.4 mg/kg; conditions: in vivo
Procedure, shortened: (§1)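 Monkey single-dose suppression test for physical dependence capacity. Abstinence signs were scored for suppression or precipitation across the dose range given in each line.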

[4] = test system: Rhesus monkey; assay: Physical dependence capacity in rhesus monkey assessed as suppression/precipitation of abstinence syndrome at 0.5 to 1 mg/kg; type: organism-based, Macaca mulatta; set-up: dose 0.5-1 mg/kg; conditions: in vivo; procedure, shortened: as §1
[5] = test system: Rhesus monkey; assay: Narcotic antagonist activity in morphine-dependent monkey assessed as precipitation of abstinence syndrome; type: functional, organism-based; conditions: Macaca mulatta; procedure, shortened: as §1
[6] = species: Mus musculus
[7] = test system: Mus musculus; assay: Toxicity in mouse at 50 mg/kg, sc; type: organism-based; set-up: dose 50 mg/kg, route subcutaneous; conditions: in vivo
[8] = test system: Rhesus monkey; assay: Physical dependence capacity in rhesus monkey assessed as suppression/precipitation of abstinence syndrome at 0.5 to 4 mg/kg; type: organism-based, Macaca mulatta; set-up: dose 0.5-4 mg/kg; conditions: in vivo; procedure, shortened: as §1
[9] = test system: Rhesus monkey; assay: Physical dependence capacity in rhesus monkey assessed as suppression/precipitation of abstinence syndrome at 0.5 to 8 mg/kg; type: organism-based, Macaca mulatta; set-up: dose 0.5-8 mg/kg; conditions: in vivo; procedure, shortened: as §1

| Structure (SMILES) | ED50 [1] [mg/kg] | Activity [5] | also measured |
| --- | --- | --- | --- |
| COc1ccc2c(c1)[C@@]13CCCC[C@@H]1[C@@H](C2)CN(C)CC3 | 8.1 |  |  |
| Br.CN1CC[C@]23CCCC[C@@H]2[C@@H](Cc2ccc(O)cc23)C1 | 2.1 |  | Activity [2]: Toxic |
| Br.CN1CC[C@]23CCCC[C@H]2[C@@H](Cc2ccc(O)cc23)C1 | 0.8 |  | Activity [3]: Non-toxic |
| C=CCN1CC[C@]23CCCC[C@H]2[C@@H](Cc2ccc(O)cc23)C1 (relative stereo) |  | inactive | Activity [4]: Non-toxic; ED50 [6]: inactive |
| COc1ccc2c(c1)[C@@]13CCCC[C@H]1[C@@H](C2)CN(C)CC3 | 3.4 |  |  |
| Oc1ccc2c(c1)[C@@]13CCCC[C@@H]1[C@@H](C2)CN(CC1CC1)CC3 (relative stereo) |  | inactive | Activity [7]: Toxic; Activity [8]: Non-toxic |
| CN1CC[C@]23c4c5ccc(O)c4O[C@H]2[C@@H](O)C=C[C@H]3[C@H]1C5.Cl [MORPHINE HYDROCHLORIDE] | 1.2 |  |  |
| Oc1ccc2c(c1)[C@@]13CCCC[C@H]1[C@@H](C2)CN(CC1CC1)CC3 (relative stereo) | 6.2 | inactive | Activity [9]: Non-toxic |
| C=CCN1CC[C@]23CCCC[C@@H]2[C@@H](Cc2ccc(O)cc23)C1 (relative stereo) | 19.6 | inactive | Activity [8]: Non-toxic |
